In ChEMBL document CHEMBL4312006, “A novel chalcone derivative as Nrf2 activator attenuates learning and memory impairment in a scopolamine-induced mouse model” (Eur J Med Chem, 2020):
Active and inactive are the calls of the source. The calls are words filed in the database; no cut-off is given here.

How the values were obtained:
[1] = molecular target: T1, Nuclear factor erythroid 2-related factor 2 (Mus musculus) (UniProt Q60795); assay: Activation of NRF2 in mouse BV2 cells assessed as upregulation of HO1 at 20 uM by ELISA relative to control; type: cell-based
T1 sequence (whole entry): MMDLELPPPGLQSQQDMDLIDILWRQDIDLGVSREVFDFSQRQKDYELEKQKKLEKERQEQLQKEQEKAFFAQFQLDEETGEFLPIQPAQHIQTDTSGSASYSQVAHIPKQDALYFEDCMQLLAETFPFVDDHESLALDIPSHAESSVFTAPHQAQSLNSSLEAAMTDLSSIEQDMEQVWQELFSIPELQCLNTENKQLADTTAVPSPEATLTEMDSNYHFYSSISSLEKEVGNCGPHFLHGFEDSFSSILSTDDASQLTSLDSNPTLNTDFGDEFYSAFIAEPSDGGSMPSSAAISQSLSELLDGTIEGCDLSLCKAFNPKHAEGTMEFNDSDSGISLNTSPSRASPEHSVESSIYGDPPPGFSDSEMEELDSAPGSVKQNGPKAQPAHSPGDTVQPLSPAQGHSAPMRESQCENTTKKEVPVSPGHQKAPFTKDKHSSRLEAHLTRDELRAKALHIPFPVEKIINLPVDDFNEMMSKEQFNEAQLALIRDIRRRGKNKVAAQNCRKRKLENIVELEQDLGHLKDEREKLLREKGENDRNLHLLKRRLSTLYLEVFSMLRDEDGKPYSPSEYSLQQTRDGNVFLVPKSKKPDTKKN

[2] = molecular target: T1, Nuclear factor erythroid 2-related factor 2 (Mus musculus); assay: Activation of NRF2 in mouse BV2 cells assessed as increase in GCLM mRNA level at 0.1 to 10 uM incubated for 8 hrs by qRT-PCR analysis; type: cell-based
In short: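 BV-2 microglia grown in RPMI 1640 with 10% FBS, 2.05 mM L-glutamine and penicillin-streptomycin at 37 °C, 5% CO2. Cells exposed to a range of compound concentrations for 8 h. Ho-1 or Gclm mRNA measured by qRT-PCR and expressed relative to untreated control. Means ± SEM, one-way ANOVA with Dunnett's test.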

[3] = molecular target: T1, Nuclear factor erythroid 2-related factor 2 (Mus musculus); assay: Activation of NRF2 in mouse BV2 cells assessed as increase in HO1 protein expression at 3 uM incubated for 6 hrs by Western blot analysis; type: cell-based
In short: (§1)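 BV-2 cells washed in ice-cold PBS and lysed on ice for 40 min in RIPA buffer with protease inhibitors. Nuclear fractions prepared separately. 10 μg protein run on SDS-PAGE and blotted to PVDF. Membranes blocked in 5% skim milk/TBST and probed overnight at 4 °C for Nrf2, HO-1, GCLM or SOD1. HRP secondary with ECL detection. Band densities normalised to Lamin B1 or β-actin.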

[4] = molecular target: T1, Nuclear factor erythroid 2-related factor 2 (Mus musculus); assay: Activation of NRF2 in mouse BV2 cells assessed as increase in GCLM protein expression incubated for 12 hrs by Western blot analysis; type: cell-based; in short: as §1
[5] = molecular target: T1, Nuclear factor erythroid 2-related factor 2 (Mus musculus); assay: Activation of NRF2 in mouse BV2 cells assessed reduction of LPS-stimulated TNF-alpha level preincubated for 3 hrs followed by LPS stimulation for 24 hrs by ELISA; type: cell-based
In short: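 BV-2 cells pre-incubated with a range of compound concentrations for 3 h, then stimulated with 0.2 μg/mL LPS for 24 h. TNF-α or IL-6 in the culture medium quantified by sandwich ELISA kits. Compared with LPS-treated control by one-way ANOVA with Dunnett's test.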

BV-2 = assay: Inhibition of H2O2-stimulated ROS production in mouse BV2 cells preincubated for 24 hrs followed by H2O2 stimulation for 20 mins by DCFH-DA dye based assay; type: functional, cell-based
In short: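 BV-2 cells treated with a range of compound concentrations for 24 h at 37 °C. Loaded with 20 μM DCFH-DA for 40 min, then 200 μM H2O2 added for 20 min at 37 °C in the dark. DCF fluorescence read at ex 480 nm / em 530 nm. Compared with H2O2-treated control.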

[6] = molecular target: T1, Nuclear factor erythroid 2-related factor 2 (Mus musculus); assay: Activation of NRF2 in mouse BV2 cells upregulation of SOD1 protein expression incubated for 6 hrs by Western blot analysis; type: cell-based; in short: as §1
[7] = molecular target: T1, Nuclear factor erythroid 2-related factor 2 (Mus musculus); assay: Activation of NRF2 in mouse BV2 cells assessed as increase in SOD activity incubated for 24 hrs by WST-1 based assay; type: cell-based
In short: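 BV-2 cells (1.0×10^6) treated with compound for 24 h, or for 6 h followed by 400 μM H2O2 for 18 h. Cells washed, sonicated in ice-cold PBS and centrifuged; supernatant assayed by WST-1/superoxide inhibition. Activity derived from the IC50 of the inhibition curve and given as U/mg protein (1 U = 50% inhibition of WST-1 reduction).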

Mus musculus [8] = assay: Antioxidant activity in mouse assessed as inhibition of scopolamine-induced reduction in SOD activity at 30 mg/kg, po administered for 5 days and measured on day 5 by WST-1 based assay; type: functional, organism-based
In short: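 Male C57BL/6N mice (10 weeks) dosed 30 mg/kg/day compound in saline by oral gavage for 5 days, with scopolamine 2 mg/kg i.p. Hippocampus homogenised in sucrose buffer (pH 7.4) and centrifuged 40 min at 4 °C. SOD activity in the supernatant measured by WST-1 kit and given as U/mg protein. One-way ANOVA with Tukey's test.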

Mus musculus [9] = assay: Cognition enhancing effect in C57BL/6 mouse model of scopolamine-induced amnesia assessed as increase in latency to enter dark room at 30 mg/kg, po administered for 5 days and measured on day 5 after 30 mins of scopolamine stimulation by passive avoidance test relative to control; type: functional
In short: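 Male C57BL/6N mice given 30 mg/kg/day compound in saline orally for 5 days. Scopolamine 1 mg/kg i.p. given on day 4, 30 min before the acquisition trial. Step-through latency recorded in the passive avoidance test.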

CYP2C9 = CYP2C9 (Homo sapiens, UniProt P11712); assay: Inhibition of CYP2C9 (unknown origin) assessed as remaining activity relative to control; type: ADME
Chain of CYP2C9 (P11712 whole entry): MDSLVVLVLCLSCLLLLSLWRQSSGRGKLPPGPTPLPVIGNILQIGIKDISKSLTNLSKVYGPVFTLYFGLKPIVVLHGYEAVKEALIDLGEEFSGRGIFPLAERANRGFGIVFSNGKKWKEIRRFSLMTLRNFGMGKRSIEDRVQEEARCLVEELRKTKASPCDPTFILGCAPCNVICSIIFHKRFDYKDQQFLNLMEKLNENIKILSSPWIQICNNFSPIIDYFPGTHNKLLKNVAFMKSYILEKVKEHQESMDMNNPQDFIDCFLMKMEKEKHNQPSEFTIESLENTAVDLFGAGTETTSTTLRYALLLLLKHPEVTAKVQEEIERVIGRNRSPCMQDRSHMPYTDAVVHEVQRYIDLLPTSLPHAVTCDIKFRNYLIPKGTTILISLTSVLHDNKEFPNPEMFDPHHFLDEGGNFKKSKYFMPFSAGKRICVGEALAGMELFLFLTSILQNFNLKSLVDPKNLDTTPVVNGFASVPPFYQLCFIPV

CYP1A2 = molecular target: T2, CYP1A2 (Homo sapiens, UniProt P05177); assay: Inhibition of CYP1A2 (unknown origin) assessed as remaining activity relative to control; type: ADME
T2 sequence (P05177 whole entry): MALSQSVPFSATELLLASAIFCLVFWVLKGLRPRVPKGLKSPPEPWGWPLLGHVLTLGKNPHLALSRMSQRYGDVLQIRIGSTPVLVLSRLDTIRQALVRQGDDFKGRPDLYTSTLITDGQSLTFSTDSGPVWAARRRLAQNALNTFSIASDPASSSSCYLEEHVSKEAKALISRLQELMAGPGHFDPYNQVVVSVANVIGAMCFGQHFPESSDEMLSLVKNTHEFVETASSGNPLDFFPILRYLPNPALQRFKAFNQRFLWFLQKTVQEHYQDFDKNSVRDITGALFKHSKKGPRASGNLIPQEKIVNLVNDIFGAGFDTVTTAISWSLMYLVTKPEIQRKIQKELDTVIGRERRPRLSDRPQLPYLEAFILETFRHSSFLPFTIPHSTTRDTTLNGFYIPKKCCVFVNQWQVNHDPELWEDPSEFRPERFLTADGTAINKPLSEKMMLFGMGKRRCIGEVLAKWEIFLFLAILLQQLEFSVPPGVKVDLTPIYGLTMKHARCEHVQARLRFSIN

CYP3A4 = CYP3A4 (Homo sapiens, UniProt P08684); assay: Inhibition of CYP3A4 (unknown origin) assessed as remaining activity relative to control; type: ADME
Chain of CYP3A4 (P08684 whole entry): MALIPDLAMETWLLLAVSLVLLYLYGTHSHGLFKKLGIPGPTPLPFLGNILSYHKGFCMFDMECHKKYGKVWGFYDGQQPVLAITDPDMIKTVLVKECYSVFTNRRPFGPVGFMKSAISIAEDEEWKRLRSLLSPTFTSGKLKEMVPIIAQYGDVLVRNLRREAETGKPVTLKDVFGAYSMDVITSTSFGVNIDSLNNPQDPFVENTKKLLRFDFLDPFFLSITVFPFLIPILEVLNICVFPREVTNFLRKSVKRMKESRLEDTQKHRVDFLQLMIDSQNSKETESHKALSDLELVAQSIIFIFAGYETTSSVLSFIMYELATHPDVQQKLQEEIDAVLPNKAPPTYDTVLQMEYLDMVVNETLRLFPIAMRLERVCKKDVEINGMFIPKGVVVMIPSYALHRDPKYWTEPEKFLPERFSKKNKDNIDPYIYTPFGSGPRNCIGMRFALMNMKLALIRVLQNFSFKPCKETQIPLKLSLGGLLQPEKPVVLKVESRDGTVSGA

## CN1CCN(C(=O)COc2ccc(C(=O)/C=C/c3ccccc3C(F)(F)F)cc2)CC1.Cl
[1]
  Activity: 589%
[2]
  Activity: Active
[3]
  Activity: Active
[4]
  Activity: Dose-dependent effect
[5]
  Activity: Dose-dependent effect
BV-2
  inhibition: Dose-dependent effect
[6]
  Activity: Dose-dependent effect
[7]
  Activity: Dose-dependent effect
Mus musculus [8]
  Activity: Active
Mus musculus [9]
  activity: >70%
CYP2C9
  activity: 95.1%
CYP1A2
  activity: 98.5%
CYP3A4
  activity: > 100%
